TRPC6 act: mouse TRPC6 channel activators, primary screen, cell-based, HEK293, membrane potential dye | Short transient receptor potential channel 6 (Mus musculus), Q61143 | HEK293-TRPC6 membrane potential dye fluorescence; active compounds read high | B-score at 10 µM | 310,000 tested, 0.13% active;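 active = B-score of the integrated fluorescence ratio above library mean plus 3 SD, and starting fluorescence ratio within library mean plus 5 SD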;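 note: higher score means more depolarization so channel activation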
TRPC4 inh: inhibitors of mouse TRPC4 channel, primary screen, Fluo4 calcium, HEK293 TRPC4beta/mu-opioid cells. Short transient receptor potential channel 4 (Mus musculus), Q9QUQ5. DAMGO-evoked Fluo4 calcium flux; active compounds read low. B-score at 10 µM. 300,000 tested, 0.39% active. AID 2247, 2010;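 active = B-score over 3 SD under the library average, no early fluorescence shift, positive overall ratio signal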
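Material: HEK293 cells with stable TRPC4beta plus mu-opioid receptor expression / Probe or stimulus: DAMGO in two steps, submaximal then maximal / Compound: single concentration per test compound / Technique: kinetic Fluo4 fluorescence imaging of calcium influx / Read-out: per-well B score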
TRPC4 PAM: positive allosteric modulators of TRPC4, primary screen, cell-based, mouse TRPC4beta, HEK293 mu-opioid, Fluo-4 calcium; Short transient receptor potential channel 4 (Mus musculus), Q9QUQ5; DAMGO EC20, Fluo-4 Ca2+ flux; active compounds read high; B-score at 10 µM; 310,000 tested, 0.42% active; AID 2227, 2009;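 active = B-score of calcium response area above 5 SD of library B-scores, with initial fluorescence ratio within 5 SD of library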
TRPC6 inh: mouse TRPC6 channel inhibitors, primary screen, cell-based, HEK293, membrane potential dye | Short transient receptor potential channel 6 (Mus musculus), Q61143 | ACh-evoked depolarization; active compounds read low | B-score at 10 µM | 310,000 tested, 1.1% active;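 active = B-score under library mean minus 3 SD, initial fluorescence not abnormally high, positive integrated signal ratio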;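 note: B-score derived from integrated fluorescence ratio over the kinetic read; more negative B-score means stronger inhibition of depolarization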
TRPC4 agonist: activators of mouse TRPC4 channel, primary screen, Fluo4 calcium, HEK293 TRPC4beta/mu-opioid cells. Short transient receptor potential channel 4 (Mus musculus), Q9QUQ5. Fluo4 calcium fluorescence; active compounds read high. B-score at 10 µM. 310,000 tested, 0.49% active. AID 2237, 2010;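 active = B-score above 5 SD of library B-scores, and initial fluorescence ratio not above library mean plus 5 SD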;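 note: positive B-score marks a calcium rise read as TRPC4 activation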
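Technique: kinetic Fluo4 calcium fluorescence; Test system: TRPC4beta and mu-opioid receptor HEK293 stable cells; Measure: B-scored integrated calcium fluorescence ratio; Benchmarks: low control buffer alone, high control maximal DAMGO; Schedule: 45 min room-temperature Fluo4 loading, 110 s read.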
Numbers stand for hits; i = inactive. This is a sample that favours compounds with a hit; in the whole collection about 2.3% have one here.

SMILES	TRPC6 act	TRPC4 inh	TRPC4 PAM	TRPC6 inh	TRPC4 agonist
CN(CC(=O)NC1CCCc2ccccc21)C1CCCCC1 (stereo not drawn)	i	-5	i	i	i
N=c1c(C(=O)NCc2ccco2)cc2c(=O)n3ccccc3nc2n1Cc1ccc(Cl)cc1	i	i	13	i	i
Cc1ccc(C(C)(C)C)cc1S(=O)(=O)Nc1cccc(S(=O)(=O)NC2=NCCC2)c1	i	i	i	i	i
CC(C(=O)NCC1CCCCC1)N1CCN(S(=O)(=O)c2ccccc2F)CC1 (stereo not drawn)	i	i	i	i	i
CCCCNC(=O)c1cc(C)nn1-c1ccccc1	i	i	i	i	i
CCc1ccc(-c2ccc(SCC(=O)Nc3nnc(C)s3)nn2)cc1	i	i	i	i	i
CCCCNc1nc(=S)[nH]c2cc(OC)c(OC)cc12	i	-8	i	i	i
Cc1ccc(OCC(=O)c2c[nH]c3ccccc23)c([N+](=O)[O-])n1	i	i	i	i	i
COc1cc(CC(=O)N(c2ccccc2)c2nc(C)cs2)cc(OC)c1OC	i	i	i	i	i
S=C(NCCc1ccccc1)Nc1ccc(Br)cn1	i	i	11	i	i
OCCNCc1cc(Br)ccc1OCc1ccc(F)cc1	i	-6	i	i	i
OC(CN1CCN(Cc2ccc3c(c2)OCO3)CC1)c1c[nH]c2ccccc12 (stereo not drawn)	i	i	i	i	i
Cc1ccc(SCCCCN2CCOCC2)cc1	i	i	i	i	i
COc1ccc(N2CCN(CCCNC(=O)c3ccc(CS(=O)(=O)c4ccc(OC)cc4)o3)CC2)cc1	i	-6	i	i	i
CCCCn1c(NC(=O)C2CCCCC2)nc2ccccc21	i	i	13	i	i
O=C(O)c1nn(CC(=O)N2CCN(c3ncc(C(F)(F)F)cc3Cl)CC2)c(=O)c2ccccc12	i	i	15	i	i
CCOC(=O)C1=C(C)N(C)C(=S)NC1c1ccc(Cl)cc1 (stereo not drawn)	i	-6	i	i	i
CCCCCCCCCCOC(=O)Cn1c(COc2ccccc2C)[n+](C)c2ccccc21	i	-6	i	i	i
Cc1ccc(C2(O)CN(c3ccccc3)C3=[N+]2CCS3)cc1 (stereo not drawn)	i	-7	i	i	43
COc1ccc(N(CC(=O)N2CCOCC2)S(C)(=O)=O)cc1Cl	i	i	i	i	i
CCc1ccc(NC2=NCC(c3ccccc3)S2)cc1 (stereo not drawn)	i	i	12	i	i
CC(=O)Nc1ccc(S(=O)(=O)NC2CC(=O)N(c3ccc4c(c3)OCCO4)C2)cc1 (stereo not drawn)	i	i	i	i	i
O=C(Cc1cccc2ccccc12)Nc1ccc(Br)cc1C(=O)O	i	-7	i	i	i
Cc1nn(-c2cc(N3CCCCCC3)ccc2[N+](=O)[O-])c(=O)c2ccccc12	i	i	i	i	i
Oc1c(CN2CCCCC2)cc(Br)c2cccnc12	i	-7	i	i	i
SMILES	TRPC6 act	TRPC4 inh	TRPC4 PAM	TRPC6 inh	TRPC4 agonist
CCOc1cc(OCC)cc(C(=O)NCCCN2CCOCC2)c1	i	i	i	i	i
CS(=O)(=O)c1ccc2nc(NC(=O)CCN3C(=O)c4ccccc4C3=O)sc2c1	i	i	i	i	i
COc1ccc(/C=C(\C#N)C(=O)N2CCOCC2)cc1Br	i	i	14	i	i
CCOc1cc(N2CCOCC2)c(OCC)cc1NC(=O)CC12CC3CC(CC(C3)C1)C2	i	i	10	i	i
Cc1ccc(NS(=O)(=O)c2ccc(NS(=O)(=O)c3cccs3)cc2)cc1	i	i	16	i	i
CCC(=O)N1CCCc2cc(S(=O)(=O)CCC(=O)Nc3ccccc3C)ccc21	i	i	i	i	i
CCOC(=O)Cn1c(=O)oc2cc(S(=O)(=O)N3CCC(N4CCCCC4)CC3)ccc21	i	i	11	i	i
O=[N+]([O-])c1ccc(O)c(C2=NNC(c3ccccc3F)C2)c1 (stereo not drawn)	i	-6	i	i	101
COc1ccc(Nc2nnc(-c3ccc(C(=O)NCCO)cc3)c3ccccc23)cc1	i	i	i	i	i
CC(=N)c1c(O)c2ccccc2oc1=O	i	i	i	i	i
O=C(NCC1CCCO1)c1cn(-c2ccccc2)nc1-c1ccccc1 (stereo not drawn)	i	i	i	i	i
CC(=O)NC1C(=O)N=C(SC(C)C(=O)Nc2cccc(Cl)c2)NC1=O (stereo not drawn)	i	i	i	i	i
Cc1ccc(-c2cc(C(=O)Nc3nccs3)c3ccccc3n2)c(C)c1	i	i	i	i	i
Cc1cc(C)n(-c2cc(Cl)cc(Cl)c2)c(=O)c1C#N	i	i	i	i	i
CC(C)Cn1c(CCNC(=O)c2ccco2)nc2ccccc21	i	i	i	i	i
O=C(O)C1=C[C@H](c2ccc3c(c2)OCO3)C[C@H](OCc2ccc(CO)cc2)O1	i	i	i	i	i
COc1ccc(S(=O)(=O)NC(C)C(=O)Nc2ccc3c(c2)OCO3)cc1OC (stereo not drawn)	i	i	i	i	i
Cc1sc(NC(=O)C2CCCCC2C(=O)O)c(C(N)=O)c1-c1ccc(C(C)(C)C)cc1 (stereo not drawn)	i	-5	i	i	i
CCCCn1c(=NC(=O)c2cccnc2)c(C(=O)OCC)cc2c(=O)n3ccccc3nc21	i	i	46	i	i
CCN1CCN(CCC(=O)Nc2ccccc2OC)CC1	i	i	19	i	i
COc1ccc(F)cc1C(=O)C1CCCN(Cc2ccc3c(c2)OCCO3)C1 (stereo not drawn)	i	-7	i	i	i
COC(=O)c1cc(OC)c(OC)cc1NC(=S)N1CCN(C/C=C/c2ccccc2)CC1	i	i	i	i	i
CN(C)C(CNC(=O)c1ccc2c(c1)S(=O)(=O)c1ccccc1C2=O)c1ccco1 (stereo not drawn)	i	-8	i	i	120
Cc1ccc(C)c(OCCn2ccnc2)c1	i	i	i	i	i
CC1CC(C)CN(CCCNC(=O)c2nn(C)c3c2CS(=O)(=O)c2ccccc2-3)C1 (stereo not drawn)	i	i	i	i	98
Cc1ccc(C)c(CN2CCC(CNC(=O)Nc3ccc(Cl)cc3)CC2)c1	i	i	14	i	i
